# KCNQ1 pot: potentiators or activators of KCNQ1 channel, primary screen, cell-based, thallium flux, high-throughput. CHO-K1 KCNQ1, thallium flux FluxOR fluorescence; active compounds read high. B-score at 10 µM. 0.35% of 310,000 active;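 active = fluorescence ratio B-score, a plate-corrected score, at least three library SD, with initial intensity B-score within 5 SD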
# Target sequence (P51787 whole entry, looked up): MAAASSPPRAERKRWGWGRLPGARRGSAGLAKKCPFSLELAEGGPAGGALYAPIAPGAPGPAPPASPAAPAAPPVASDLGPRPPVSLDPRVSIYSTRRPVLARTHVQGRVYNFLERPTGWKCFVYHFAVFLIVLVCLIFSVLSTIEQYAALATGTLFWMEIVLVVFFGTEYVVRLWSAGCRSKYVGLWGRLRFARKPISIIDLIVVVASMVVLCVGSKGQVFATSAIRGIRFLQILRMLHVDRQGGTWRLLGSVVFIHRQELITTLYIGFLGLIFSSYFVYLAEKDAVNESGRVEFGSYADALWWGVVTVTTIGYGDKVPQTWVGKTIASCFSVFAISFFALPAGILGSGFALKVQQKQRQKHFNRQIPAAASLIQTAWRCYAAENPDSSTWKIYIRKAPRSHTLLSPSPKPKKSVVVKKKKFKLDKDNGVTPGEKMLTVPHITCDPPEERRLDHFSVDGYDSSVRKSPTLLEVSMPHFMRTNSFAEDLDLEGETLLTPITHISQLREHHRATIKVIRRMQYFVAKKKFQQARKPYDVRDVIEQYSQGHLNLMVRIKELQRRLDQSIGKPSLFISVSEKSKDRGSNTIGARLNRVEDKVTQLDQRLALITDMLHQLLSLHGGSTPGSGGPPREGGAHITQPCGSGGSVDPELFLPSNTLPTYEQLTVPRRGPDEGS
#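 Test system: CHO-K1 cells stably expressing KCNQ1 / Medium: assay buffer / Also added: depolarizing K+/Tl+ stimulus, K2SO4 and Tl2SO4 each 12.5 mM in 5x stock / Incubation: 90 min dye loading and 20 min compound exposure, both at room temperature / Signal: thallium influx via FluxOR fluorescence, kinetic imaging / Evaluation: B score of baseline-normalized fluorescence ratio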
# KCNK9 inh: KCNK9 potassium channel inhibitors, primary screen, HEK293 cells, thallium flux | FluxOR thallium flux fluorescence; active compounds read low | B-score at 10 µM | Potassium channel subfamily K member 9 (Homo sapiens), Q9NPC2 | AID 488922, 2010 | 1.2% of 310,000 active;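 active = ratio B-score over 3 SD below the library mean, with starting fluorescence within 5 SD of its mean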;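 also: negative B-score means less thallium flux so channel inhibition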
# KCNK3 block: human KCNK3 channel inhibitors, primary screen, CHO cells, FluxOR thallium flux, B-score; FluxOR fluorescence; active compounds read low; 0.84% of 340,000 active; Potassium channel subfamily K member 3 (Homo sapiens), O14649; AID 602410, 2012; B-score at 10 µM;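 active = B-score under library mean minus 4 SD, starting fluorescence ratio at most library mean plus 5 SD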;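 also: more negative B-score means stronger inhibition of thallium flux through KCNK3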
# hERG rescue: hERG rescue from dofetilide block, primary screen, cell-based, CHO-hERG, FluxOR thallium flux, dofetilide IC70; AID 1511, 2009; dofetilide IC70 present; activation (rescue from dofetilide block), less the hit threshold, % at 10 µM; Voltage-gated inwardly rectifying potassium channel KCNH2 (Homo sapiens), Q12809; 0.51% of 310,000 active;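 active = activation above the mean of controls blocked by dofetilide plus 5 SD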;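 also: thallium influx through hERG after potassium depolarization seen as dye fluorescence rise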
# KCNQ1 block: inhibitors of human KCNQ1 channel, primary screen, cell-based, thallium flux, high-throughput. 1.3% of 310,000 active. Potassium voltage-gated channel subfamily KQT member 1 (Homo sapiens), P51787. CHO-K1 KCNQ1, FluxOR thallium flux fluorescence; active compounds read high. B-score at 10 µM;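 active = compounds whose thallium flux B-score, printed positive for inhibition, exceeds three library SD while starting fluorescence stays within three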;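 also: channel opened by potassium depolarization with thallium stimulus after 20 min compound exposure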
# Cl transport mod: KCC2 cotransporter modulators, thallium flux, primary screen, cell-based, HEK293 KCC2, FluoZin-2 fluorescence, MLSMR. KCC2 cells, thallium flux FluoZin-2 fluorescence. 2.2% of 190,000 active. B-score of Tl+ flux slope (higher = more flux/activation; lower = inhibition) at 10 µM;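 active = thallium flux slope and its plate-corrected score both differing from the plate sample mean at a set confidence after two filtering rounds, in either direction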;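 also: slope of fluorescence scaled to starting intensity during 10 to 20 s after thallium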
# KCNK9 block conf: KCNK9 potassium channel inhibitors, confirmation, HEK293 cells, thallium flux, duplicate; shares compounds with KCNK9 inh; FluxOR thallium flux fluorescence; inhibition, % at 10 µM; 43% of 4,900 active; AID 492992, 2010;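 active = thallium signal inhibited by more than 5 SD of the compound-free buffer control wells, on both duplicate plates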;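 also: 0% = assay buffer control wells without compound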
# Kir21 sel: mouse Kir2.1 channel inhibition, confirmation, selectivity assay for KCNK9 modulator project, cell-based, HEK293, thallium flux | shares compounds with KCNK9 inh | Kir2.1 cells, FluxOR thallium flux fluorescence | inhibition, % at 10 µM | 4% of 4,900 active | AID 492993, 2010;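 active = thallium signal drop more than 5 SD beyond the mean of the no-compound control wells, seen in both duplicate plates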;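 also: signal is fluorescence rise after thallium addition divided by baseline fluorescence; plate controls were assay buffer only for no effect and full block by chlorpromazine control for full effect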
# KCNK9 uninduced: thallium flux in non-induced HEK293 cells, confirmation, counter-screen for KCNK9 inhibitor project, cell-based, second counter screen, non-induced KCNK9-HEK293 | inhibition, % at 10 µM | FluxOR thallium flux | AID 492997, 2010 | 40% of 4,900 active | shares compounds with KCNK9 inh;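 active = thallium signal drop beyond 5 SD of the untreated control mean, on both duplicate plates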;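 also: plate controls were buffer only IC0 wells for no effect and SID17386958 at its maximal inhibitory level for full effect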
# * = called active by the depositor; i = inactive; nt = not tested or not shown. Most compounds without a hit are left out; they make up all but 4.1% or so of the library.
SMILES,KCNQ1 pot,KCNK9 inh,KCNK3 block,hERG rescue,KCNQ1 block,Cl transport mod,KCNK9 block conf,Kir21 sel,KCNK9 uninduced
O=C(O)CSc1cc(NS(=O)(=O)c2ccc(Br)cc2)c2ccccc2c1O,i,i,i,-7.0,i,nt,i,i,28.5%*
CC(C)C(Sc1nc(-c2ccccc2)cc(-c2ccccc2)c1C#N)C(=O)O (stereo not drawn),i,i,i,-10.7,i,-2.98,i,i,i
CCc1nc(SCc2ccc(OCC(C)C)cc2)n[nH]1,i,i,i,-12.3,i,nt,nt,nt,nt
Cn1c(N)c(C(=O)CSc2nn(-c3ccc(F)cc3)c(=S)s2)c(=O)n(C)c1=O,nt,nt,i,nt,nt,nt,nt,nt,nt
Cc1ccc(CN(C)C(=O)c2cc(COc3cccc(C(F)(F)F)c3)on2)o1,i,i,i,-12.8,i,nt,i,i,32.5%*
Cc1ccccc1NC1=C(C(=O)c2ccccc2)N(C)S(=O)(=O)c2ccccc21,i,-11.9*,-8.99*,-11.2,i,nt,31.5%*,i,37.5%*
OCCN(Cc1ccccc1)c1ncnc2sccc12,i,i,i,-11.3,i,nt,nt,nt,nt
OCCCn1c(-c2ccccc2)n[nH]c1=S,i,i,i,-3.7,i,0.971,nt,nt,nt
O=C(COC(=O)c1ccc(F)cc1)NC1CC1,nt,nt,i,nt,nt,nt,nt,nt,nt
COc1ccc(OCc2nnc(SCC(=O)Nc3cccc(C(C)=O)c3)o2)cc1,nt,nt,i,nt,nt,nt,nt,nt,nt
CC(C)(C)c1ccc(OCCC(=O)OCC(=O)NC(=O)NC2CCCC2)cc1,i,-9.78*,i,-11.0,i,nt,i,i,i
CCOC(=O)c1c(NC(=O)COC(=O)Cn2c(C)nc3ccccc32)sc2c1CCCC2,i,i,i,-6.1,i,-0.0574,nt,nt,nt
O=C(CCc1ccc(Oc2cc([N+](=O)[O-])cc([N+](=O)[O-])c2)cc1)N1CCCCCC1,i,-10.1*,i,-7.2,i,-1.8,46.0%*,i,i
Cn1c(COc2ccc(F)cc2)nnc1SCC(=O)NC1CC1,i,i,i,-7.0,i,nt,nt,nt,nt
CC1CCN(C(=S)Nc2ccc(SC(F)F)cc2)CC1,i,i,i,-2.5,i,0.69,nt,nt,nt
N#CCCN(C(=O)COC(=O)CNC(=O)c1cccs1)c1ccc(F)cc1,i,i,i,-6.2,i,nt,nt,nt,nt
Cc1[nH]n(-c2ccccc2)c(=O)c1N=Nc1ccc(C(=O)O)cc1,i,i,i,-1.0,i,nt,nt,nt,nt
Cc1cc(C)cc(NC(=O)CN2CCc3cc4c(cc3C2C)OCCCO4)c1 (stereo not drawn),i,i,i,-8.3,i,nt,i,i,i
CCN(CC)c1ccc(CNc2ccc(Br)cn2)cc1,i,i,i,-6.7,i,0.0949,i,i,i
O=C(c1ccccc1Br)N1N=C(c2ccccc2)CC1c1ccccc1F (stereo not drawn),i,i,i,-0.7,i,nt,nt,nt,nt
N#Cc1cc2c(nc1SCc1ccccc1)CCCCC2,i,i,i,-8.3,i,0.295,nt,nt,nt
CC(CC(=O)Nc1ccc(Cl)c(S(=O)(=O)N2CCOCC2)c1)c1ccccc1 (stereo not drawn),nt,nt,i,nt,nt,nt,nt,nt,nt
CCC(C(=O)OCC(=O)N1C(C)CCCC1C)c1ccccc1 (stereo not drawn),i,i,i,-5.9,i,nt,nt,nt,nt
COc1ccc(OC)c(C2=NOC(C(=O)NCc3cccnc3)C2)c1 (stereo not drawn),i,i,i,0.3,i,nt,nt,nt,nt
CC(=O)C1=C(C)NC(SCC(=O)c2ccc(Cl)cc2Cl)=C(C#N)C1c1ccco1 (stereo not drawn),i,-10.3*,-9.61*,-20.2,i,nt,61.0%*,i,35.5%*
SMILES,KCNQ1 pot,KCNK9 inh,KCNK3 block,hERG rescue,KCNQ1 block,Cl transport mod,KCNK9 block conf,Kir21 sel,KCNK9 uninduced
CCOC(=O)C1(C)NC(c2cccs2)C2C(=O)N(c3ccc(C)cc3)C(=O)C21 (stereo not drawn),i,i,i,-0.7,i,1.92,nt,nt,nt
CNC(=S)N1CCn2cccc2C1c1cc(OC)c(OC)c(OC)c1 (stereo not drawn),i,i,i,-9.6,i,-0.0269,nt,nt,nt
Cc1c(-c2ccccc2)c(-c2ccc(OCCN(C)C)cc2)n2ccccc12,nt,nt,i,nt,nt,nt,nt,nt,nt
O=C(NNC(=O)c1ccco1)c1cccc(Br)c1,i,i,i,-1.8,i,nt,nt,nt,nt
CN1CCN(S(=O)(=O)c2ccc3c(c2)CC(=O)N3C)CC1,i,-10.1*,i,-6.8,i,nt,35.0%*,i,i
C=CCC1(CC=C)CCCN1C(=O)c1cc(COc2cccc(C(F)(F)F)c2)on1,i,i,i,-11.5,i,nt,i,i,i
COC(=O)/C=C/c1ccccc1S(=O)(=O)N(Cc1ccccc1)Cc1ccco1,i,-8.55*,i,-8.8,i,-0.536,30.0%*,i,38.5%*
Cc1cccc(N2CCN(Cc3nc(-c4cccc(Oc5ccccc5)c4)oc3C)CC2)n1,i,i,i,-17.1,i,-0.502,i,i,i
Nc1c(C(=O)CSc2nc3ccccc3o2)c(=O)[nH]c(=O)n1C1CC1,nt,nt,i,nt,nt,nt,nt,nt,nt
C=CCCC(=O)Nc1nc(C)c(-c2csc(Nc3cc(OC)ccc3OC)n2)s1,i,-8.73*,i,-4.0,i,0.698,56.0%*,i,28.5%*
COc1cccc(Cn2cnc3c(NS(=O)(=O)c4cccc(Cl)c4Cl)c(C)c(C)cc32)c1,i,-12.6*,i,-13.8,i,nt,72.0%*,i,i

# Screening data as filed in PubChem.
